Here are results for 6 molecules from ChEMBL document CHEMBL1155028, “Synthesis and pharmacological investigation of novel 2-aminothiazole-privileged aporphines” (Bioorg Med Chem, 2008).

Assay type in all cases: cell-based
In assay [1] the target is T1, 5-hydroxytryptamine receptor 1A (Rattus norvegicus, UniProt P19327).
T1 sequence (P19327 whole entry): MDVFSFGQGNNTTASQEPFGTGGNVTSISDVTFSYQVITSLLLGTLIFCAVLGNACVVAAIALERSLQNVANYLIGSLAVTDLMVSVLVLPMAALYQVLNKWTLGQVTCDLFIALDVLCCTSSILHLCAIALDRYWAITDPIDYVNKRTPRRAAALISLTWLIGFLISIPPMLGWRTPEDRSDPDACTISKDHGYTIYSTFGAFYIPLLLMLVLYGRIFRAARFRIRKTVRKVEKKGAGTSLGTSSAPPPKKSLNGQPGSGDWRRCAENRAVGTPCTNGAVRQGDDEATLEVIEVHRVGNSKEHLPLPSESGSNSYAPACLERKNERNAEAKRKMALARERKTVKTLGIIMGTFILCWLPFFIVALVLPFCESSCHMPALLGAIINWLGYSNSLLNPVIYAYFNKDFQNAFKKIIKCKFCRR
Briefly: Displacement of [3H]8-OH-DPAT from rat 5HT1A receptor expressed in CHO cells.

The next assay concerns the target D(1A) dopamine receptor (Homo sapiens, UniProt P21728). Briefly: Displacement of [3H]SCH-23390 from human dopamine D1 receptor expressed in HEK293 cells. (In general: In a radioligand displacement assay an active substance lowers the binding of a labelled ligand.)
Assay [2] deals with T2, 5-hydroxytryptamine receptor 1A (Rattus norvegicus) (UniProt P19327).
T2 sequence (whole entry): T1 sequence (P19327 whole entry)
Kind of assay: Displacement of [3H]8-OH-DPAT from rat 5HT1A receptor expressed in CHO cells at 10 uM. The method in brief:
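Duplicate incubations ran 50 min at 30 °C in 50 mM Tris, 4 mM MgCl2, pH 7.4. Nonspecific binding was set with 10 µM WAY100635. Bound ligand was separated on GF/B filters, washed with cold Tris/EDTA buffer, and counted by liquid scintillation.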

The target in a further assay is D(2) dopamine receptor (Homo sapiens, UniProt P14416). Kind of assay: Displacement of [3H]spiperone from human dopamine D2 receptor expressed in HEK293 cells.
D(2) dopamine receptor, sequence (P14416 whole entry): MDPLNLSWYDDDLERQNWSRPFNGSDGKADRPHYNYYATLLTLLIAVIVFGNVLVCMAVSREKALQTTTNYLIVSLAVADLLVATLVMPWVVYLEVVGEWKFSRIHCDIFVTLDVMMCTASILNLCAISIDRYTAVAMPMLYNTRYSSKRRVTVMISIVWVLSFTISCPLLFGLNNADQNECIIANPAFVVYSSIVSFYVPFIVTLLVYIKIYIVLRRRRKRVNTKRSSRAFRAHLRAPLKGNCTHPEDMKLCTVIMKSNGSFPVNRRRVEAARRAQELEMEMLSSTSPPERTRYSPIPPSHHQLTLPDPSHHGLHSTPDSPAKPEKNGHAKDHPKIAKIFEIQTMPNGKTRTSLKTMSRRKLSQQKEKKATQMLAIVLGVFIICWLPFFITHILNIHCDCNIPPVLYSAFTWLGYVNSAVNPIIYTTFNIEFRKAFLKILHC

pKi: −log10 of the molar value.

D(1A) dopamine receptor, sequence (P21728 whole entry): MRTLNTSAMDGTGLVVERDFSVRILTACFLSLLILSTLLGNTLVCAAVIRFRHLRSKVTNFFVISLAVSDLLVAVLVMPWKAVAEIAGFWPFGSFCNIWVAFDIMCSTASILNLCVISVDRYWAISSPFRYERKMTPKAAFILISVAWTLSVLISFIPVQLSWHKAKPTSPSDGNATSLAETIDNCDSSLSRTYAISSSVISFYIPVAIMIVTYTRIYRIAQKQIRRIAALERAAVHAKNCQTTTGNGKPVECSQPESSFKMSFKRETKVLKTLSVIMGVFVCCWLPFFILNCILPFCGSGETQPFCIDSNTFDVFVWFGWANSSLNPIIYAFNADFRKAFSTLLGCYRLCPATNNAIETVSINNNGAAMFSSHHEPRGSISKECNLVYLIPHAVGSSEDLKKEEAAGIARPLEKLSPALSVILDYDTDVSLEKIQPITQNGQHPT

`COc1cc2c3c(c1)-c1c(N)cccc1C[C@H]3N(C)CC2`: the pKi is 6.19 in assay [1] and 7.11 at D(1A) dopamine receptor. In addition, the Activity in assay [2] came to 94%.

Consider `CN1CCc2cc(N)cc3c2[C@H]1Cc1cccc(N)c1-3`, for which the pKi was 5.64 in assay [1] and 5.53 at D(1A) dopamine receptor. In assay [2], this molecule showed an Activity of 48.1%.

For the molecule `NCCc1c[nH]c2ccc(O)cc12`, in assay [2], the Activity came to 100%.

Consider `CCCCC(=O)Oc1cccc2c1-c1cc(OC)cc3c1[C@@H](C2)N(C)CC3`, for which the pKi in assay [1] was 6.82; on D(1A) dopamine receptor, 6.94. In assay [2], this molecule showed an Activity of 100%.

In the case of `CN1CCc2c3c(cc4nc(N)sc24)-c2c(ccc(O)c2O)C[C@H]31`, the pKi on D(2) dopamine receptor is 6.48; on D(1A) dopamine receptor it was 5.60.

In the case of `COc1cc2c3c(c1)-c1c(ccc4sc(N)nc14)C[C@H]3N(C)CC2`, the Activity in assay [2] turned out to be 48.1%.

One may read the pKi as the negative decadic logarithm of the Ki, by convention in mol/L. Lower therefore signals a high Ki.
